Most compounds without a hit are left out; they make up all but 3.1% or so of the library.
OX1R antag-1: blocks the human orexin 1 receptor | O43613 | OX1R-expressing cells, FRET antagonist read-out | inhibition, % at 6.6 µM | 330,000 compounds, 1.8% hits | AID 485270; in the data active = inhibition mostly above about 38%, no sharp cut-off; inactive = mostly below about 40%
Target sequence (O43613 whole entry, looked up): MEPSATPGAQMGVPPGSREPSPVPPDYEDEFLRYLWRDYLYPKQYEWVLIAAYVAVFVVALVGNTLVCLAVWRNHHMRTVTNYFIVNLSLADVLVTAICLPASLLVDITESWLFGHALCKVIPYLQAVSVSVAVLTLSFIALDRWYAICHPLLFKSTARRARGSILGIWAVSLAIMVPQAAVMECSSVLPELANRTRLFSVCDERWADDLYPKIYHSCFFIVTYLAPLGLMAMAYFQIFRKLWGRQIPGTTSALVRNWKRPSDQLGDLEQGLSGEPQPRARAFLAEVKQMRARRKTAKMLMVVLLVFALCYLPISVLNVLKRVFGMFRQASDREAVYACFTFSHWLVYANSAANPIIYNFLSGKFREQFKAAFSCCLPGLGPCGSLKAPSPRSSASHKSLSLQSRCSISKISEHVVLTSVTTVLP
CHO parental Ca: signal in parental CHO cells, OX1R antagonist counter-screen; 330,000 compounds, 0.63% hits; parental CHO-K1, ATP-induced calcium, Fluo-8 fluorescence; inhibition, % at 5.6 µM;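 active = inhibition above that plate's mean sample inhibition plus 3 SD, cut at about 26% in these data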
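Assay system: parental CHO cells; Read-out basis: percent inhibition of ATP-evoked calcium rise, normalized to controls; Benchmarks: ATP and no-ATP DMSO wells; Compound dosing: single nominal dose of 5.6 µM per compound; Signal: Fluo-8 calcium dye fluorescence; Also added: ATP as calcium-mobilizing challenge; Repeats: singlicate.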
GPR7 antagonist: human neuropeptides B/W receptor 1 antagonism. inhibition, % at 4.4 µM. P48145. 290,000 compounds, 1.1% hits. GPR7-expressing cells, fluorescence antagonist assay; in the data active = inhibition above about 16%, passing the limit was not always enough;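 note: cells stimulated with the agonist NPW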
OX1R antag-2: human HCRTR1 antagonism. inhibition, % at 5 µM. 330,000 compounds, 0.43% hits. CHO/OX1R cells, Fluo-8 calcium fluorescence, orexin A;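 active = inhibition above its plate's threshold, mean inhibition of all tested compounds on the plate plus 3 SD, cut at about 37% in these data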
GalR3 antag: human GalR3 antagonism; 360,000 compounds, 0.44% hits; AID 651719; inhibition, % at 3 µM; HEK293 GalR3-CNG cAMP membrane potential fluorescence; galR3 body fused to GalR1 C-terminus; O60755;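 active = inhibition above the screen-wide average plus 3 SD, cut at about 13% in these data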;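 note: forskolin and galanin both at EC90 stimulate the cells; cAMP rise reported by CNG channel membrane potential dye signal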
Target sequence (O60755 1-299 limits assumed): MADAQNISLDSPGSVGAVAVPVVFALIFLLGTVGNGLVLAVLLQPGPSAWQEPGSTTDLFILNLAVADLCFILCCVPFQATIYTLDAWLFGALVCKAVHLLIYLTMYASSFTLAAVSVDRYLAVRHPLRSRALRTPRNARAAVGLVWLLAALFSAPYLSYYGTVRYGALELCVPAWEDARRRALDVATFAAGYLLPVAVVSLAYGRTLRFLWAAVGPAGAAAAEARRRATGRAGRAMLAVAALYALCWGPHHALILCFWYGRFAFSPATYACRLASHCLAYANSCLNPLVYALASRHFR
OX1R Ca confirm: confirmation of human orexin 1 receptor antagonists | 1,100 compounds, 38% hits | CHO/OX1R cells, orexin A calcium Fluo-8 fluorescence | shares compounds with OX1R antag-2 | AID 492963 | inhibition, % at 5 µM; in the data active = inhibition above about 29%
CHO Ca triplic: counter-screen: parental CHO calcium response change, triplicate; shares compounds with OX1R antag-2; parental CHO-K1, ATP-induced calcium, Fluo-8 fluorescence; inhibition, % at 5.6 µM; 1,100 compounds, 9.3% hits;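 active = inhibition above a per-plate limit, the mean inhibition of that plate's test compounds plus 3 SD, cut at about 25% in these data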
Large screens that a line does not name were inactive (follow-up assays come after a bar, where shown).

O=C(CSc1cn(CCNC(=O)c2ccc3ccccc3c2)c2ccccc12)NCc1ccco1	none (no result: GalR3 antag) | OX1R Ca confirm inactive | CHO Ca triplic inactive
C=CCc1cccc(/C=N/NC(=O)C(C)Nc2ccc(C)cc2)c1O (configuration not stated)	none
O=C(O)c1cc2nccc(-c3ccco3)n2n1	none
C=CCn1c(SCC(=O)Nc2sccc2C(N)=O)nc2ccc(Cl)cc2c1=O	OX1R antag-2 53 | OX1R Ca confirm inactive | CHO Ca triplic inactive
CCNC(=O)C1CCCN(C(=O)c2c(-c3ccccc3)noc2C)CC1 (configuration not stated)	none (no result: OX1R antag-1, CHO parental Ca, GPR7 antagonist, OX1R antag-2)
O=C(NN1C(=O)/C(=C/c2ccc(O)cc2)SC1=S)c1ccccc1O	none | OX1R Ca confirm inactive | CHO Ca triplic inactive
O=S(=O)(NCCCCCNS(=O)(=O)c1c(F)cccc1F)c1ccc2c(c1)OCCO2	none (no result: GPR7 antagonist)
CN(Cc1ccccc1)S(=O)(=O)c1ccc2c(c1)n(C)c(=O)c(=O)n2C	none | OX1R Ca confirm inactive | CHO Ca triplic inactive
Cc1cccc(OCC(=O)Nc2ccc(N3CCN(C(=O)c4ccco4)CC3)cc2)c1	OX1R antag-2 53 | OX1R Ca confirm 50 | CHO Ca triplic 51
C=CCC[C@@H](Cc1ccc(F)cc1)C(=O)OC[C@@H]1CCCN1C(=O)[C@H](CC=C)CC(=O)N[C@H](CO)Cc1ccccc1	OX1R antag-2 65 (no result: GPR7 antagonist) | OX1R Ca confirm inactive | CHO Ca triplic inactive
Cc1ccc(C)n1-c1nn(S(=O)(=O)c2cccc3cccnc23)c2cccc(F)c12	OX1R antag-2 39 | OX1R Ca confirm 30 | CHO Ca triplic inactive
CNc1cc(CSC)nc(SCc2ccc(Cl)cc2Cl)n1	OX1R antag-2 53 | OX1R Ca confirm inactive | CHO Ca triplic inactive
CC(c1cccs1)N(Cc1ccco1)C(=O)Nc1ccc(Cl)c(Cl)c1 (configuration not stated)	OX1R antag-2 44 | OX1R Ca confirm inactive | CHO Ca triplic inactive
CC(C)c1ccc(CNC(=O)C2CCCN2S(=O)(=O)c2ccccc2)cc1 (configuration not stated)	none
Cc1cccn2c(=O)c3cc(C#N)c(=N)n(CCN4CCOCC4)c3nc12	none (no result: OX1R antag-1, CHO parental Ca, OX1R antag-2, GalR3 antag)
O=C(NCc1ccccc1)/C(=C/c1cccc([N+](=O)[O-])c1)NC(=O)c1ccco1	none
Cc1ccc(NC(=O)C(OC(=O)c2ccc(C=O)cc2)c2ccccc2)cc1Cl (configuration not stated)	none (no result: GalR3 antag) | OX1R Ca confirm 32 | CHO Ca triplic inactive
O=C1Nc2ccc(S(=O)(=O)NCCC3=CCCCC3)c3cccc1c23	none | OX1R Ca confirm inactive | CHO Ca triplic inactive
CCOC(=O)C1CCCN(Cc2c(C(=O)N3CCCCC3)nc3c(C)cccn23)C1 (configuration not stated)	none
CC(C)(C)NC(=O)CN(c1cccc([N+](=O)[O-])c1)S(=O)(=O)c1ccccc1	none
COC(=O)c1c(-c2ccc(N(C)C)cc2)sc2ccc(OC)cc12	OX1R antag-2 65 (no result: GPR7 antagonist) | OX1R Ca confirm inactive | CHO Ca triplic inactive
COc1ccc(/C=C2\C(=O)NC(=S)N2C(=O)c2ccc(F)cc2)cc1	none | OX1R Ca confirm inactive | CHO Ca triplic inactive
COc1ccc(NS(=O)(=O)c2ccc(NC(=S)NC(=O)C(C)C)cc2)cc1	none | OX1R Ca confirm 32 | CHO Ca triplic inactive
O=C(c1ccc2c(c1)OCO2)N1CCN(CCN2C(=O)c3cccc4cccc(c34)C2=O)CC1	none (no result: OX1R antag-1, CHO parental Ca, GPR7 antagonist, OX1R antag-2)
COc1ccc(N(C(=O)c2ccco2)C(C(=O)NC2CCCC2)c2ccco2)cc1OC (configuration not stated)	none
Cc1ccc(S(=O)(=O)N2C[C@@H]3[C@H]4CC[C@H](C4)[C@@H]3[C@@H](C)[C@H]2c2ccco2)cc1	OX1R antag-2 82 (no result: GPR7 antagonist) | OX1R Ca confirm inactive | CHO Ca triplic inactive
Cc1cc(C)nc(/N=C(\N)Nc2ccc(F)c([N+](=O)[O-])c2)n1	none | OX1R Ca confirm 40 | CHO Ca triplic inactive
O=C(O)CSc1nc2ccccc2c(=O)[nH]1	none
CCOC(=O)c1sc(NC(=O)C2CCCCC2)nc1C	none (no result: GPR7 antagonist)
O=C(N[C@H](Cc1ccccc1)C(=O)N1CCN(Cc2ccccn2)CC1)[C@H]1O[C@@H](n2ccc(=O)[nH]c2=O)[C@H](O)[C@@H]1O	none (no result: OX1R antag-1, CHO parental Ca, GPR7 antagonist, OX1R antag-2)
Cc1cccc(C(=O)N2CCC[C@H]2C(=O)N2CCC[C@H]2C(=O)NCc2ccncc2)c1	none (no result: OX1R antag-1, CHO parental Ca, GPR7 antagonist, OX1R antag-2)
CC(C)Nc1ncnc2c1ncn2[C@H]1CN(Cc2cccnc2)C[C@@H](CO)O1	none (no result: OX1R antag-1, CHO parental Ca, GPR7 antagonist, OX1R antag-2)
C[C@H]1CN([C@@H](C)CO)S(=O)(=O)c2ccc(Br)cc2O[C@@H]1CN(C)C(=O)Cc1cccnc1	none (no result: OX1R antag-1, CHO parental Ca, GPR7 antagonist, OX1R antag-2)
CCN1CCN(C(=O)c2cccc(OC3CCN(S(=O)(=O)N(C)C)CC3)c2)CC1	none
COc1cccc(S(=O)(=O)NCc2ccc(C(=O)Nc3cccc(Cl)c3)cc2)c1	OX1R antag-2 45 | OX1R Ca confirm inactive | CHO Ca triplic inactive
CCOC(=O)C(Cc1ccccc1)NC(=O)Cn1nnc(-c2ccccc2)n1 (configuration not stated)	none | OX1R Ca confirm 52 | CHO Ca triplic inactive
CCOC(=O)NC(c1ccc(C(C)C)cc1)C(Cl)(Cl)Cl (configuration not stated)	OX1R antag-2 42 | OX1R Ca confirm inactive | CHO Ca triplic inactive
Cc1cc(C)n(-c2nc(-c3cccc(Cl)c3)cs2)n1	OX1R antag-2 41 | OX1R Ca confirm inactive | CHO Ca triplic inactive
Cc1ccccc1OCC(=O)OCC(=O)NCc1ccccc1Cl	none (no result: GPR7 antagonist)
Cc1ccc(-n2nc3c(=O)n(CC(=O)NCCC4=CCCCC4)nc(C)c3c2C)cc1	none
Cc1cccc(NC(=O)C2CCCN2C(=O)NC2CCCCC2)c1 (configuration not stated)	none
CC(C)(C)c1cc2nc(N)nc(N)n2n1	OX1R antag-2 50 | OX1R Ca confirm inactive | CHO Ca triplic inactive
Cc1cccc(C)c1NC(=O)C1(C)CN(S(C)(=O)=O)CC(=O)N1Cc1cccs1 (configuration not stated)	none (no result: OX1R antag-1, CHO parental Ca, GPR7 antagonist, OX1R antag-2)
CC(C)(C)S(=O)(=O)N1Cc2ccc(CO)cc2[C@H]1CCO	none (no result: OX1R antag-1, CHO parental Ca, GPR7 antagonist, OX1R antag-2)
C[C@H](CO)N1C[C@H](C)[C@@H](CN(C)C)Oc2c(NS(=O)(=O)c3ccccc3)cccc2C1=O	none (no result: GPR7 antagonist)
Cc1cccc(NC(NC(=O)c2ccccc2[N+](=O)[O-])C(Cl)(Cl)Cl)c1 (configuration not stated)	none
Cc1cc(C(C)(C)C)oc1C(=O)N(CC(=O)NC1CCCC1)c1cccc(C(F)(F)F)c1	OX1R antag-2 56 (no result: GalR3 antag) | OX1R Ca confirm inactive | CHO Ca triplic inactive
O=C1Nc2ccccc2C12NCCc1c2[nH]c2ccccc12 (configuration not stated)	none
COc1cc(/C=C2\CCCc3c2nc2ccccc2c3C(=O)O)cc(OC)c1O	none
CC(=O)Nc1ccc(Nc2cc(N3CCOCC3)c3nonc3c2[N+](=O)[O-])cc1	none
CSc1cccc(NC(=O)NCc2cccc(CNC(=O)Nc3cccc(SC)c3)c2)c1	none
COC(=O)C1=C(C)N(Cc2cccc(C(F)(F)F)c2)C(=NCc2cc(OC)c(OC)c(OC)c2)NC1c1ccc(F)cc1 (configuration not stated)	none (no result: OX1R antag-1, CHO parental Ca, GPR7 antagonist, OX1R antag-2)
CN(C(=O)COC(=O)/C=C/c1ccc2ccccc2n1)C1CCS(=O)(=O)C1 (configuration not stated)	none
CC(C)C[C@@H](CN1CCC[C@@H]1CN1C(=O)C(=O)NC[C@@H]1Cc1ccccc1)N1C[C@H](Cc2ccccc2)N(CC2CCCCC2)C(=O)C1=O	none (no result: OX1R antag-1, CHO parental Ca, GPR7 antagonist, OX1R antag-2)

Source: PubChem BioAssay
